What was measured:
K562 = experiment: Growth inhibition of human K562 cells assessed as cell growth at 10^-4 M incubated for 48 hrs by sulforhodamine B assay; type: functional; settings: K562, 48 h, read-out: Activity
[1] = Growth inhibition of human RPMI8226 cells assessed as cell growth at 10^-6 M incubated for 48 hrs by sulforhodamine B assay; type: functional; settings: RPMI-8226, 48 h, read-out: Activity
Albumin = Albumin (Bos taurus, UniProt P02769); experiment: Binding affinity to bovine serum albumin assessed as binding constant in absorption spectra by Benesie-Hildebrand plot analysis; type: ADME; settings: cattle, isolated protein
How it was run: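 BSA, 10 µM, in 0.1 M phosphate buffer pH 7.4, titrated with compound (0–20 µM per the figure; diluted from 10⁻³ mol L⁻¹ DMSO stocks). Run at 300 K in a 1 cm quartz cell. UV spectra taken 200–800 nm after 5 min equilibration; fluorescence excited at 280 nm, emission 351 nm, slit 10 nm. K is the intercept/slope ratio of a linear fit of 1/(A₀−A) or 1/(F₀−F) vs 1/[compound].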

[2] = Growth inhibition of human TK10 cells incubated for 48 hrs by sulforhodamine B assay; type: functional; settings: TK-10, 48 h
How it was run: (§1)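 Cells were plated at 5,000–40,000 per well according to doubling time and preincubated 24 h at 37 °C in 5% CO2; time-zero plates were then TCA-fixed. Five concentrations (10-fold or ½-log dilutions, DMSO stock) were incubated 48 h. Cells were TCA-fixed, stained with 0.4% SRB and read at 515 nm. GI50 was taken where [(Ti−Tz)/(C−Tz)]×100 = 50.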

[3] = Growth inhibition of human SNB19 cells assessed as cell growth at 10 uM incubated for 48 hrs by sulforhodamine B assay; type: functional; settings: SNB-19, 48 h, read-out: Activity
NCI-H226 = experiment: Growth inhibition of human NCI-H226 cells assessed as cell growth at 10^-5 M incubated for 48 hrs by sulforhodamine B assay; type: functional; settings: NCI-H226, 48 h, read-out: Activity
SR = experiment: Growth inhibition of human SR cells assessed as cell growth at 10^-4 M incubated for 48 hrs by sulforhodamine B assay; type: functional; settings: read-out: Activity
Malme-3M = experiment: Growth inhibition of human MALME-3M cells assessed as cell growth at 10^-8 M incubated for 48 hrs by sulforhodamine B assay; type: functional; settings: read-out: Activity
[4] = Growth inhibition of human OVCAR5 cells assessed as cell growth at 10^-6 M incubated for 48 hrs by sulforhodamine B assay; type: functional; settings: OVCAR-5, 48 h, read-out: Activity
MDA-MB-435 [5] = experiment: Growth inhibition of human MDA-MB-435 cells assessed as cell growth at 10^-5 M incubated for 48 hrs by sulforhodamine B assay; type: functional; settings: MDA-MB-435, 48 h, read-out: Activity
[6] = Growth inhibition of human RPMI8226 cells assessed as cell growth at 10^-7 M incubated for 48 hrs by sulforhodamine B assay; type: functional; settings: RPMI-8226, 48 h, read-out: Activity
[7] = Growth inhibition of human OVCAR4 cells incubated for 48 hrs by sulforhodamine B assay; type: functional; settings: OVCAR-4, 48 h; how it was run: as §1
[8] = Growth inhibition of human HL-60(TB) cells assessed as cell growth at 10^-5 M incubated for 48 hrs by sulforhodamine B assay; type: functional; settings: HL-60, 48 h, read-out: Activity
How it was run: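 Cells plated at 5,000–40,000/well according to doubling time and preincubated 24 h at 37 °C, 5% CO₂, with time-zero plates TCA-fixed. Drugs were kept as DMSO concentrates at 400× the top concentration and diluted in medium with 50 µg/ml gentamicin. Five 10-fold or ½-log dilutions were run for 48 h, followed by SRB staining and A515. Percent growth = (Ti−Tz)/(C−Tz)×100, or (Ti−Tz)/Tz×100 when Ti<Tz.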

[9] = Growth inhibition of human COLO205 cells assessed as cell growth at 10^-8 M incubated for 48 hrs by sulforhodamine B assay; type: functional; settings: COLO 205, 48 h, read-out: Activity
How it was run: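 Cells seeded at 5,000–40,000/well according to doubling time and preincubated 24 h at 37 °C, 5% CO2. Time-zero plates were TCA-fixed. DMSO concentrate was diluted in medium with 50 µg/ml gentamicin to give five concentrations (10-fold or ½ log steps), then exposed 48 h. Cells were TCA-fixed, stained with 0.4% SRB and read at 515 nm. Percent growth was taken against time-zero and control; GI50, TGI and LC50 derived.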

[10] = Growth inhibition of human UACC62 cells assessed as cell growth at 10^-6 M incubated for 48 hrs by sulforhodamine B assay; type: functional; settings: UACC-62, 48 h, read-out: Activity
NCI/ADR-RES = experiment: Growth inhibition of human NCI/ADR-RES cells incubated for 48 hrs by sulforhodamine B assay; type: functional; how it was run: as §1
[11] = Growth inhibition of human breast cancer cells incubated for 48 hrs by sulforhodamine B assay; type: functional; settings: Cancer cell lines
ACHN = experiment: Growth inhibition of human ACHN cells incubated for 48 hrs by sulforhodamine B assay; type: functional
How it was run: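 Five-dose assay: five concentrations from 10-fold or ½-log serial dilutions. Cells are plated at 5,000–40,000 per well according to doubling time, grown 24 h, then exposed 48 h at 37 °C, 5% CO₂. Fixed with cold 50% TCA (final addition) for 60 min at 4 °C and stained with 0.4% SRB in 1% acetic acid. Bound dye is solubilized in 10 mM Tris base and read at 515 nm. GI₅₀ is where [(Ti−Tz)/(C−Tz)]×100 = 50, with a time-zero plate as Tz.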

MDA-MB-435 [12] = experiment: Growth inhibition of human MDA-MB-435 cells assessed as cell growth at 10^-8 M incubated for 48 hrs by sulforhodamine B assay; type: functional; settings: MDA-MB-435, 48 h, read-out: Activity
MCF7 = experiment: Growth inhibition of human MCF7 cells assessed as cell growth at 10^-8 M incubated for 48 hrs by sulforhodamine B assay; type: functional; settings: MCF7, 48 h, read-out: Activity
NCI-H522 = experiment: Growth inhibition of human NCI-H522 cells incubated for 48 hrs by sulforhodamine B assay; type: functional; settings: NCI-H522, 48 h; how it was run: as §1
[13] = read-out: LC50 (the source's name)
[14] = read-out: pLC50 (the source's name) (converted)

Sequence of Albumin (P02769 whole entry): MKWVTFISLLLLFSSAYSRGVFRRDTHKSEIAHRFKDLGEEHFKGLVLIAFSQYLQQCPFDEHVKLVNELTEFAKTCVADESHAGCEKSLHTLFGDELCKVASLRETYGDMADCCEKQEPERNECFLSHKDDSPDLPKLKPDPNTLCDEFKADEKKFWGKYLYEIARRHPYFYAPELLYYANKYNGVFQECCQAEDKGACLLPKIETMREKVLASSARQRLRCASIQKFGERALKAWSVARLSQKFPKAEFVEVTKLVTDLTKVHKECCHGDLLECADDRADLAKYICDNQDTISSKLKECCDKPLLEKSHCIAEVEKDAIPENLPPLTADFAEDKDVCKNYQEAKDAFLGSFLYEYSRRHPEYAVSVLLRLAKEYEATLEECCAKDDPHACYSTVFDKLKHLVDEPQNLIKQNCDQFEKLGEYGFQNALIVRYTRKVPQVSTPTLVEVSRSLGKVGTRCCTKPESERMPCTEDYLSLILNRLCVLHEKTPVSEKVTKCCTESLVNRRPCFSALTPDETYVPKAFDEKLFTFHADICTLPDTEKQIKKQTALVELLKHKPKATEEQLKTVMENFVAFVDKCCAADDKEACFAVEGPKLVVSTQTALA

c1ccc(-c2nc(Nc3ccc(-c4nc5ccccc5[nH]4)cc3)nc(N3CCOCC3)n2)cc1
growth at 100 µM (K562): -55%
growth at 1 µM [1]: 54%
K (Albumin): 1.2 ×10⁵ /M
GI50 ([2]; read-out: GI50): 2.15 µM
CC50 [2, 13]: 6.58 µM
TGI ([2]; read-out: TGI): 3.76 µM
GI50 ([2]; read-out: pGI50 (converted)): 2.14 µM
CC50 [2, 14]: 6.61 µM
TGI ([2]; read-out: pTGI (converted)): 3.8 µM
growth at 10 µM [3]: -18.6%
growth at 10 µM (NCI-H226): -60%
growth at 100 µM (SR): -28%
growth at 0.01 µM (Malme-3M): 106%
growth at 1 µM [4]: 112%
growth at 10 µM (MDA-MB-435 [5]): -90%
growth at 0.1 µM [6]: 97%
GI50 ([7]; read-out: GI50): 1.68 µM
CC50 [7, 13]: 5.63 µM
TGI ([7]; read-out: TGI): 3.08 µM
GI50 ([7]; read-out: pGI50 (converted)): 1.7 µM
CC50 [7, 14]: 5.62 µM
TGI ([7]; read-out: pTGI (converted)): 3.09 µM
growth at 10 µM [8]: -44%
growth at 0.01 µM [9]: 100%
growth at 1 µM [10]: 84%
GI50 (NCI/ADR-RES; read-out: GI50): 1.93 µM
CC50 (NCI/ADR-RES; [13]): > 100 µM
TGI (NCI/ADR-RES; read-out: TGI): 5.53 µM
GI50 (NCI/ADR-RES; read-out: pGI50 (converted)): 1.95 µM
CC50 (NCI/ADR-RES; [14]): > 100 µM
TGI (NCI/ADR-RES; read-out: pTGI (converted)): 5.5 µM
GI50 [11]: 1.63 µM
TGI [11]: 4.08 µM
CC50 [11, 13]: 8.74 µM
GI50 (ACHN; read-out: GI50): 1.25 µM
CC50 (ACHN; [13]): 6.04 µM
TGI (ACHN; read-out: TGI): 2.74 µM
GI50 (ACHN; read-out: pGI50 (converted)): 1.26 µM
CC50 (ACHN; [14]): 6.03 µM
TGI (ACHN; read-out: pTGI (converted)): 2.75 µM
growth at 0.01 µM (MDA-MB-435 [12]): 98%
growth at 0.01 µM (MCF7): 92%
GI50 (NCI-H522; read-out: GI50): 2.1 µM
CC50 (NCI-H522; [13]): 7.33 µM
TGI (NCI-H522; read-out: TGI): 3.92 µM
GI50 (NCI-H522; read-out: pGI50 (converted)): 2.09 µM
CC50 (NCI-H522; [14]): 7.41 µM
TGI (NCI-H522; read-out: pTGI (converted)): 3.89 µM
